Measured values reported in ChEMBL document CHEMBL5331127, “Discovery of ARD-2051 as a Potent and Orally Efficacious Proteolysis Targeting Chimera (PROTAC) Degrader of Androgen Receptor for the Treatment of Advanced Prostate Cancer” (J Med Chem, 2023).
Activity calls are given as the source filed them.

Experiments:
[1] = Drug concentration in ICR mouse plasma at 10 mg/kg, po measured after 24 hrs; assay type: ADME, organism-based
Procedure, shortened: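 Mice given a single 10 mg/kg dose by oral gavage, 3 mice per time point. Plasma drug levels measured at 1, 3, 6 and 24 h; mean ± SD reported.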

[2] = Half life in ICR mouse at 2 mg/kg, iv measured upto 24 hrs by LC-MS/MS analysis; assay type: ADME, organism-based; conditions: in vivo
Procedure, shortened: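 Male ICR mice (2 mg/kg), male SD rats (1 mg/kg) or male Beagle dogs (1 mg/kg) given a single intravenous dose in 10% PEG400 + 90% PBS adjusted to pH 8.0 with NaOH.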

[3] = tested on: VCaP; experiment: Induction of androgen receptor degradation in human VCaP cells at 100 nM pretreated with thalidomide for 2 hrs followed by compound addition and 3 hrs by Western blot analysis; assay type: functional, cell-based; conditions: time 5.0 hrs
Procedure, shortened: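 LNCaP or VCaP cells pretreated 2 h with DMSO, ARi-12 (10 μM), thalidomide (10 μM), MG-132 (3 μM) or MLN4924 (0.5 μM), then given degrader at 100 nM for 3 h. AR measured by Western blot with GAPDH as loading control.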

[4] = Metabolic stability in mouse liver microsomes assessed as half life at 1 uM measured upto 45 mins in presence of NADPH by LC-MS/MS analysis; assay type: ADME, Microsome; conditions: 0.75 h
Procedure, shortened: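 Pooled liver microsomes from each species: 1 μM compound with 0.5 mg/mL microsomes and 1.7 mM NADPH in 0.1 M K-phosphate, pH 7.4, 5 mM MgCl2, 37 °C. Sampled at 0, 5, 10, 15, 30 and 45 min with cold ACN quench. No-NADPH incubation as negative control; ketanserin as positive control. LC-MS/MS; half-life from ln(remaining) versus time.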

[5] = Cmax in Beagle dog at 3 mg/kg, po measured up to 24 hrs by LC-MS/MS analysis; assay type: ADME, organism-based, Canis lupus familiaris; parameters: time < 24 hrs, dose 3 mg/kg, route po; conditions: in vivo
Procedure, shortened: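 Male Beagle dogs dosed orally at 3 mg/kg in 90% PEG400 + 10% Cremophor.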

[6] = tested on: VCaP; experiment: Downregulation of KLK3 gene expression in human VCaP cells incubated for 24 hrs by qRT-PCR analysis; assay type: functional, cell-based; conditions: dose 0.03-30 nM
Procedure, shortened: (§1)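 LNCaP cells (RPMI 1640) or VCaP cells (DMEM Glutamax), both with 10% FBS, treated for 24 h. KLK3 mRNA measured by qRT-PCR and calculated by the comparative CT method against GAPDH and vehicle.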

[7] = tested on: VCaP; experiment: Antitumor activity against human VCaP cells xenografted in CB17 SCID mouse assessed as tumor growth inhibition at 3.75 mg/kg, po administered for 21 days; assay type: functional; conditions: 504 h, time 21 day, read-out: TGI
Procedure, shortened: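 SCID mice bearing VCaP xenografts dosed by oral gavage once daily for 21 days at 3.75, 7.5, 12.5 or 25 mg/kg. Tumour growth inhibition calculated against vehicle-treated mice at the end of treatment; body weight monitored.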

[8] = Metabolic stability in monkey plasma assessed as half life at 1 uM measured upto 120 mins by LC-MS/MS analysis; assay type: ADME, cell-free, Macaca mulatta; conditions: rhesus monkey, 2 h
Procedure, shortened: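 Compound at 1 μM final in pre-warmed plasma of each species, 37 °C for up to 2 h. ACN/IS quench at 0, 5, 15, 30, 60 and 120 min; LC/MS. Procaine as reference (benfluorex for rat). t1/2 = 0.693/slope of ln(fraction remaining) versus time.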

[9] = Downregulation of KLK3 gene expression in human VCaP cells at 30 nM incubated for 24 hrs by qRT-PCR analysis; assay type: functional; procedure, shortened: as §1
[10] = biological target: T1, Androgen receptor (Homo sapiens) (UniProt P10275); experiment: Induction of androgen receptor degradation in human VCaP cells at 100 to 1000 nM incubated for 24 hrs by proteomic analysis; assay type: cell-based; conditions: dose 100-1000 nM
T1 sequence (whole entry): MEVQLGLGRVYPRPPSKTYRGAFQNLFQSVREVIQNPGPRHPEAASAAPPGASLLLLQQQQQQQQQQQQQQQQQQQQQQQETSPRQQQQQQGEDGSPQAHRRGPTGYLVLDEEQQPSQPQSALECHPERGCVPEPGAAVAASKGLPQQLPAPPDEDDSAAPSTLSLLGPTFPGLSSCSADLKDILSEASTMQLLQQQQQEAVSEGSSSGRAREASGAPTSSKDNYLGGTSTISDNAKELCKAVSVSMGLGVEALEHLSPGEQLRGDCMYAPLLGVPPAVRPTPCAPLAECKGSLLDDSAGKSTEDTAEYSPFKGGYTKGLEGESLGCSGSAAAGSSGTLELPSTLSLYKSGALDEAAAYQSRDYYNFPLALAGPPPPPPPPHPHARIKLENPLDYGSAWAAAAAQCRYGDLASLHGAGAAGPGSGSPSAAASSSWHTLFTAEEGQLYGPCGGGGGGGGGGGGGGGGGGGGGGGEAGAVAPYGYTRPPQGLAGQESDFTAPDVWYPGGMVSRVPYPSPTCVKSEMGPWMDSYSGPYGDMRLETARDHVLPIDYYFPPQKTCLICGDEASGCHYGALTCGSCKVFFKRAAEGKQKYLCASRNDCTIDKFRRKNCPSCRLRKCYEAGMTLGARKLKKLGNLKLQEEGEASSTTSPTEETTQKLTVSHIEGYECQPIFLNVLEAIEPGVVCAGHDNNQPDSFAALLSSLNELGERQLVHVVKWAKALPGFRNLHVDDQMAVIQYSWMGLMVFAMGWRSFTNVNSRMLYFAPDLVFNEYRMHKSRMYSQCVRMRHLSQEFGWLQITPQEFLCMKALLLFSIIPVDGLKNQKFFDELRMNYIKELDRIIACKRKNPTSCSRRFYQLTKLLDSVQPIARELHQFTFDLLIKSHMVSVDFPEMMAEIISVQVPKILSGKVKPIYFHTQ
Procedure, shortened: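 VCaP cells treated for 24 h with degrader at 100 nM or 1 μM, or with ARi-12 at 10 μM. Multiplexed quantitative proteomics, normalised to DMSO, three independent replicates. Cut-off p ≤0.05 and fold change >2.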

[11] = Volume of distribution at steady state in Beagle dog at 1 mg/kg, iv measured upto 24 hrs by LC-MS/MS analysis; assay type: ADME, organism-based, Canis lupus familiaris; conditions: in vivo
Procedure, shortened: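 Male Beagle dogs. IV 1 mg/kg in 10% PEG400 + 90% PBS (pH 8.0); PO 3 mg/kg in 90% PEG400 + 10% Cremophor. Plasma PK to 24 h; F from IV and PO exposure.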

[12] = Drug concentration in CB17 SCID mouse plasma xenografted with human VCaP cells at 12.5 mg/kg, po measured after 6 hrs by LC-MS/MS analysis; assay type: ADME, organism-based
Procedure, shortened: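 SCID mice bearing one VCaP tumour each given a single oral 12.5 mg/kg dose in 100% PEG200. Plasma and tumour tissue collected at 6 and 24 h, 3 mice per time point. Values are mean ± SD.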

[13] = biological target: Cytochrome P450 2C19 (Homo sapiens, UniProt P33261); experiment: Inhibition of CYP2C19 in human liver microsomes preincubated for 5 mins followed by NADPH addition and measured after 10 mins by LC/MS analysis; assay type: ADME, Microsome
Cytochrome P450 2C19, sequence (P33261 whole entry): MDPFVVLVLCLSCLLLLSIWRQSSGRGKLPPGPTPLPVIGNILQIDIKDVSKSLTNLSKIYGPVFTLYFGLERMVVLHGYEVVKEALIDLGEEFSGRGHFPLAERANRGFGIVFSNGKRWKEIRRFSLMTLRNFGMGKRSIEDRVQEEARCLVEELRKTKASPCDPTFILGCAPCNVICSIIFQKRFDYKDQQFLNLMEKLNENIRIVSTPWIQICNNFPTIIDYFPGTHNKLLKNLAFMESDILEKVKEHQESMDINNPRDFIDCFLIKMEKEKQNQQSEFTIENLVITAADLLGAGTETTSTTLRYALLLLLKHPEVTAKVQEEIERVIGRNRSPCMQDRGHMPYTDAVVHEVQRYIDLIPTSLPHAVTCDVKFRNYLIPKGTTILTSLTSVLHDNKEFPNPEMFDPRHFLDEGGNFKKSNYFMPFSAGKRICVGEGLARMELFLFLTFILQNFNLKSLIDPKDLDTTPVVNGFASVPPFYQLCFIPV

[14] = biological target: Cytochrome P450 3A4 (Homo sapiens, UniProt P08684); experiment: Inhibition of CYP3A4 in human liver microsomes using […] as substrate preincubated for 5 mins followed by NADPH addition and measured after 5 mins by LC/MS analysis; assay type: ADME, Microsome
Cytochrome P450 3A4, sequence (P08684 whole entry): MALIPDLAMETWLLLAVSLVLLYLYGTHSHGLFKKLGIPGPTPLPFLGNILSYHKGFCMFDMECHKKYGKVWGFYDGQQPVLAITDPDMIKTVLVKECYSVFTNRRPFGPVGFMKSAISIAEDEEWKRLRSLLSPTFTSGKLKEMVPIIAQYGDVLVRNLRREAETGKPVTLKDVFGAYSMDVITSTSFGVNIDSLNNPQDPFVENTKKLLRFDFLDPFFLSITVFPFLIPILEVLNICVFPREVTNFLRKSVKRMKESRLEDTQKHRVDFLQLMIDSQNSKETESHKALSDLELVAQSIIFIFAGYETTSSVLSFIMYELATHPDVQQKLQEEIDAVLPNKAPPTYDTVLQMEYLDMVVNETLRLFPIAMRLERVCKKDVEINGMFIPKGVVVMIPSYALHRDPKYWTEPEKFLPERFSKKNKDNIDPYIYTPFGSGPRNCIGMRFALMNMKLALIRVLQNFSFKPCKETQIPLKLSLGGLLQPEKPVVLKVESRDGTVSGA

C[C@H]1CC2(CCN(c3ccc(C(=O)N4CCN(C5CN(c6ccc7c(c6)C(=O)N(C6CCC(=O)NC6=O)C7=O)C5)CC4)cc3)CC2)CN1c1ccc(C#N)c(Cl)c1 (some centres undefined)
concentration at 24 h [1]: 77 ng/mL | t1/2 [2]: 5 h | Activity [3]: inactive | t1/2 [4]: > 1 h | Cmax [5]: 294 ng/mL | Activity [6]: Dose-Dependent Effect | inhibition in vivo at 3.75 mg/kg [7]: 44% | t1/2 [8]: > 2 h | Activity [9]: 87% | Activity [10]: 82% | Vdss [11]: 2.8 L/kg | concentration at 6 h [12]: 985 ng/mL | IC50 [13]: > 10 µM | IC50 [14]: > 10 µM
